In brackets after ≈: the same amount, converted by molar mass.

One assay has as its target Protein kinase C (PKC). The experiment in a line: Inhibition of rat brain PKC. The method in brief:
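Rat brain PKC, partially purified and mainly alpha/beta isoforms, acting on lysine-rich histone (30 μg). Partial activation by phosphatidylserine 8 μg/ml plus TPA 3 nM, no calcium, EGTA present, 20 mM Tris-Cl pH 7.4. Run 10 min at 30°, duplicates. Samples spotted on P81 paper, Cerenkov counted, no-enzyme blanks subtracted. IC50 from logarithmic interpolation over ten-fold dilutions, 0.16–160 μg/ml.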

Assay [1] in a line: Inhibition of bovine thymus p56LCK. More on the design: species or system Bos taurus. An outline of the steps: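 Partially purified p56lck from bovine thymus (through butyl-agarose step). Compounds were dissolved in DMSO, with 8% DMSO present in all assays. Emodin served as reference compound.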

On to `OC[C@H]1O[C@@H](Oc2ccc(/C=C\c3cc(O)cc(O)c3)cc2)[C@H](O)[C@@H](O)[C@@H]1O`, for which the figures for the IC50 (against Protein kinase C (PKC); in assay [1]) were 6 µg/mL (≈ 15.4 µM) and over 8 ×10² ug/ml, respectively.

In the case of `Oc1ccc(/C=C\c2cc(O)cc(O)c2)cc1` [CIS-RESVERATROL], the IC50 is 3 ×10¹ ug/ml on Protein kinase C (PKC) and 5 ×10¹ ug/ml in assay [1]. In assay [1], `Cc1cc(O)c2c(c1)C(=O)c1cc(O)cc(O)c1C2=O` [EMODIN] came in with an IC50 of 10 µg/mL (≈ 37 µM). Consider `OC[C@H]1O[C@@H](Oc2ccc(/C=C/c3cc(O)cc(O)c3)cc2)[C@H](O)[C@@H](O)[C@@H]1O` [GOB C], for which the figures for the IC50 (against Protein kinase C (PKC); in assay [1]) were 3 µg/mL (≈ 7.68 µM) and 2 ×10² ug/ml, respectively. On to `OC[C@H]1O[C@@H](Oc2cc(O)cc(/C=C/c3ccc(O)cc3)c2)[C@H](O)[C@@H](O)[C@@H]1O` [PICEID], for which the IC50 (against Protein kinase C (PKC); in assay [1]) was 2 ×10² ug/ml each time. With `Oc1ccc(/C=C/c2cc(O)cc(O)c2)cc1` [RESVERATROL], the IC50 amounted to 4 ×10¹ ug/ml at Protein kinase C (PKC) and 6 ×10¹ ug/ml in assay [1]. On Protein kinase C (PKC), `CN1CCN(CCCN2c3ccccc3Sc3ccc(C(F)(F)F)cc32)CC1` [TRIFLUOPERAZINE] had an IC50 of 30 µg/mL (≈ 73.6 µM).

On to `OC[C@H]1O[C@@H](Oc2cc(O)cc(/C=C\c3ccc(O)cc3)c2)[C@H](O)[C@@H](O)[C@@H]1O` [Z-PICEID], for which the IC50 on Protein kinase C (PKC) came to 2 ×10² ug/ml; in assay [1], 5 ×10² ug/ml.

Values taken from ChEMBL document CHEMBL1147385, “Kinase inhibitors from Polygonum cuspidatum” (J Nat Prod, 1993).
